ChEMBL document CHEMBL3784919, “Design and synthesis of novel 5-aminosalicylate (5-ASA)-4-thiazolinone hybrid derivatives with promising antiproliferative activity” (Bioorg Med Chem Lett, 2016)

Legend:
[1] = test system: MCF7; assay: Antiproliferative activity against human MCF7 cells assessed as cell survival at 10 uM after 48 hrs by SRB assay; type: functional; conditions: MCF7, 48 h, read-out: Survival
Method in brief: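 Human breast cancer MCF-7 cells were exposed once to a single compound concentration for 48 h. Vehicle controls received DMSO, added as 0.1%. Survival was read by sulforhodamine B staining and expressed as percent of cells remaining relative to the DMSO control, set at 100%, with SD.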

[2] = test system: A549; assay: Antiproliferative activity against human A549 cells assessed as cell viability after 48 hrs by SRB assay; type: functional, cell-based; conditions: A549, 48 h
[3] = Cytotoxicity against human F180 cells assessed as cell viability after 48 hrs by SRB assay; type: cell-based; conditions: F180, 48 h
[4] = test system: MCF7; assay: Antiproliferative activity against human MCF7 cells assessed as cell viability after 48 hrs by SRB assay; type: functional, cell-based; conditions: MCF7, 48 h
[5] = test system: HeLa; assay: Antiproliferative activity against human HeLa cells assessed as cell viability after 48 hrs by SRB assay; type: functional, cell-based
[6] = Antiproliferative activity against human HCT116 cells assessed as cell viability after 48 hrs by SRB assay; type: functional, cell-based; conditions: HCT-116, 48 h
[7] = Ratio of compound IC50 to doxorubicin IC50 for human F180 cells; type: ADME, cell-based; conditions: read-out: Ratio IC50

COC(=O)c1cc(NC2=NC(=O)/C(=C/c3ccc([N+](=O)[O-])cc3)S2)ccc1O
viability at 10 µM [1]: 73.9%

COC(=O)c1cc(NC2=NC(=O)/C(=C/c3cccc(Cl)c3)S2)ccc1O
viability at 10 µM [1]: 65.9%

COC(=O)c1cc(NC2=NC(=O)/C(=C/c3ccc(O)cc3)S2)ccc1O
viability at 10 µM [1]: 93.5%

COC(=O)c1cc(NC2=NC(=O)/C(=C/c3ccccc3Cl)S2)ccc1O
viability at 10 µM [1]: 85%

COC(=O)c1cc(NC2=NC(=O)/C(=C/c3ccccc3O)S2)ccc1O
IC50 [2]: > 10000 nM
IC50 [3]: > 10000 nM
IC50 [4]: 500 nM
viability at 10 µM [1]: 16.5%
IC50 [5]: 1390 nM
IC50 [6]: 3440 nM

COC(=O)c1cc(NC2=NC(=O)/C(=C/c3ccc(F)cc3)S2)ccc1O
viability at 10 µM [1]: 86%

COC(=O)c1cc(NC2=NC(=O)/C(=C/c3ccc(Cl)cc3)S2)ccc1O
viability at 10 µM [1]: 28%

COC(=O)c1cc(NC2=NC(=O)/C(=C/c3cccc([N+](=O)[O-])c3)S2)ccc1O
viability at 10 µM [1]: 82.2%

COC(=O)c1cc(NC2=NC(=O)/C(=C/c3ccc(OC)c(OC)c3)S2)ccc1O
viability at 10 µM [1]: 26.6%

COC(=O)c1cc(NC2=NC(=O)/C(=C/c3ccc(C)cc3)S2)ccc1O
IC50 [2]: 2200 nM
IC50 [3]: 1050 nM
IC50 [4]: 410 nM
viability at 10 µM [1]: 17.8%
IC50 [5]: 85 nM
IC50 [6]: 450 nM

COC(=O)c1cc(NC2=NC(=O)CS2)ccc1O
viability at 10 µM [1]: 97%

COC(=O)c1cc(NC2=NC(=O)/C(=C/c3cc(OC)c(OC)c(OC)c3)S2)ccc1O
viability at 10 µM [1]: 73.3%

COC(=O)c1cc(NC2=NC(=O)/C(=C/c3ccccc3)S2)ccc1O
viability at 10 µM [1]: 67.8%

COC(=O)c1cc(NC2=NC(=O)/C(=C/c3ccccc3OC)S2)ccc1O
viability at 10 µM [1]: 70%

COC(=O)c1cc(NC2=NC(=O)/C(=C/c3ccc(Br)cc3)S2)ccc1O
IC50 [2]: 8300 nM
IC50 [3]: 10000 nM
IC50 [4]: 70 nM
viability at 10 µM [1]: 19%
selectivity ratio [7]: 28
IC50 [5]: 3480 nM
IC50 [6]: 5580 nM

COC(=O)c1cc(NC2=NC(=O)/C(=C/c3ccc(N(C)C)cc3)S2)ccc1O
IC50 [2]: 2400 nM
IC50 [3]: 940 nM
IC50 [4]: 630 nM
viability at 10 µM [1]: 16.2%
IC50 [5]: 180 nM
IC50 [6]: 310 nM

COC(=O)c1cc(NC2=NC(=O)/C(=C/c3ccc4c(c3)OCO4)S2)ccc1O
viability at 10 µM [1]: 28%

COC(=O)c1cc(NC2=NC(=O)/C(=C/c3cccc(Br)c3)S2)ccc1O
viability at 10 µM [1]: 68%

COC(=O)c1cc(NC2=NC(=O)/C(=C/c3ccc(OC)cc3)S2)ccc1O
viability at 10 µM [1]: 26%

COc1cccc2c1C(=O)c1c(O)c3c(c(O)c1C2=O)C[C@@](O)(C(=O)CO)C[C@@H]3O[C@H]1C[C@H](N)[C@H](O)[C@H](C)O1 [DOXORUBICIN]
IC50 [2]: 450 nM
IC50 [3]: 350 nM
viability at 10 µM [1]: 4%
IC50 [5]: 100 nM
IC50 [6]: 380 nM
